pIC50: −log10 of the molar value. Calls of active or inactive are those of the source. The calls are words filed in the database; no cut-off is given here.
Columns and labels:
[1] = Potency index, ratio of sorafenib GI50 to test compound GI50 for human colon cancer cells; assay type: functional, Colon cancer cell
Outline: (§1)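 GI50 is the concentration giving 50% reduction in net protein increase relative to control. Potency index is the reference-drug GI50 divided by the test-compound GI50.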

SR = test: Cytotoxicity against human SR cells after 48 hrs by SRB assay; assay type: functional
Outline: (§2)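 NCI-60 panel; cells grown in RPMI 1640 with 5% FBS and 2 mM L-glutamine, plated at 5000–40 000 cells/well by doubling time, preincubated 24 h (37 °C, 5% CO2). Drug added at five concentrations, 1-log steps from 10−4 to 10−8 M, for 48 h. Fixed with TCA, stained with 0.4% SRB, absorbance read at 515 nm. Percent growth computed against time-zero and untreated controls; GI50, TGI and LC50 derived.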

[2] = molecular target: Mitogen-activated protein kinase kinase kinase kinase 5 (Homo sapiens) (UniProt Q9Y4K4); test: Inhibition of human KHS at 0.5 uM relative to control
Chain of Mitogen-activated protein kinase kinase kinase kinase 5 (Homo sapiens) (Q9Y4K4 whole entry, looked up): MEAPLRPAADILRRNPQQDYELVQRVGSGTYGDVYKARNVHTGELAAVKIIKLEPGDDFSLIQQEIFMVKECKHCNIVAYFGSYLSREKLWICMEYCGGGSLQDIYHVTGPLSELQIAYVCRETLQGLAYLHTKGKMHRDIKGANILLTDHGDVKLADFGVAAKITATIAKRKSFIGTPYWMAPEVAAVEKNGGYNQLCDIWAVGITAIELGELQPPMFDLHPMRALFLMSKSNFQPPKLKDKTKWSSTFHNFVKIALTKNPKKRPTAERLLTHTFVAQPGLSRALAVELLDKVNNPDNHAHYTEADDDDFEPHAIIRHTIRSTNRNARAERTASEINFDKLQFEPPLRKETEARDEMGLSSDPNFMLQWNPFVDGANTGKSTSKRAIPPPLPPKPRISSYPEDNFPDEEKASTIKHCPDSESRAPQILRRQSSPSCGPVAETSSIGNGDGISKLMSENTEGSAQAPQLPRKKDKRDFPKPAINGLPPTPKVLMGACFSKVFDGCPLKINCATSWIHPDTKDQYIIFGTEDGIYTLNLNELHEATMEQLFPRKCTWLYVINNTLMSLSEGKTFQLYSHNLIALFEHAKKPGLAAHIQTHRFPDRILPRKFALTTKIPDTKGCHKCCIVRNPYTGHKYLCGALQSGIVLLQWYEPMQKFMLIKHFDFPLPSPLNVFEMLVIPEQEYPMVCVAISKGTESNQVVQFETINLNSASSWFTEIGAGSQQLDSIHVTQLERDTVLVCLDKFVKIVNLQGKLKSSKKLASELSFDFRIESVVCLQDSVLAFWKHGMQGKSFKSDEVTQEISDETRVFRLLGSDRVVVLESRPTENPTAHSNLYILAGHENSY

SF-539 = test: Cytotoxicity against human SF539 cells after 48 hrs by SRB assay; assay type: functional; conditions: SF-539, 48 h; outline: as §2
UO-31 = test: Cytotoxicity against human UO31 cells after 48 hrs by SRB assay; assay type: functional; conditions: UO-31, 48 h
Outline: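 NCI-60 panel, five doses at 1-log steps from 10−4 to 10−8 M. Cells grown in RPMI 1640 with 5% FBS and 2 mM L-glutamine, seeded at 5000–40 000 cells/well and preincubated 24 h. Tz plates were TCA-fixed at drug addition. Drug exposure 48 h at 37 °C, then TCA fixation, 0.4% SRB stain and absorbance at 515 nm. GI50 taken from percent growth relative to Tz and control.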

[3] = Potency index, ratio of sorafenib GI50 to test compound GI50 for human non-small cell lung cancer cells; assay type: functional; outline: as §1
[4] = Potency index, ratio of sunitinib GI50 to test compound GI50 for human prostate cancer cells; assay type: functional, Prostate cancer cell
Leukemia cell [5] = test: Potency index, ratio of sunitinib GI50 to test compound GI50 for human leukemia cells; assay type: functional; outline: as §1
Hs-578T = test: Cytotoxicity against human Hs 578T cells after 48 hrs by SRB assay; assay type: functional; outline: as §2
[6] = molecular target: Ephrin type-A receptor 4 (Homo sapiens) (UniProt P54764); test: Inhibition of human EPHA4 at 0.5 uM relative to control
Chain of Ephrin type-A receptor 4 (Homo sapiens) (P54764 whole entry): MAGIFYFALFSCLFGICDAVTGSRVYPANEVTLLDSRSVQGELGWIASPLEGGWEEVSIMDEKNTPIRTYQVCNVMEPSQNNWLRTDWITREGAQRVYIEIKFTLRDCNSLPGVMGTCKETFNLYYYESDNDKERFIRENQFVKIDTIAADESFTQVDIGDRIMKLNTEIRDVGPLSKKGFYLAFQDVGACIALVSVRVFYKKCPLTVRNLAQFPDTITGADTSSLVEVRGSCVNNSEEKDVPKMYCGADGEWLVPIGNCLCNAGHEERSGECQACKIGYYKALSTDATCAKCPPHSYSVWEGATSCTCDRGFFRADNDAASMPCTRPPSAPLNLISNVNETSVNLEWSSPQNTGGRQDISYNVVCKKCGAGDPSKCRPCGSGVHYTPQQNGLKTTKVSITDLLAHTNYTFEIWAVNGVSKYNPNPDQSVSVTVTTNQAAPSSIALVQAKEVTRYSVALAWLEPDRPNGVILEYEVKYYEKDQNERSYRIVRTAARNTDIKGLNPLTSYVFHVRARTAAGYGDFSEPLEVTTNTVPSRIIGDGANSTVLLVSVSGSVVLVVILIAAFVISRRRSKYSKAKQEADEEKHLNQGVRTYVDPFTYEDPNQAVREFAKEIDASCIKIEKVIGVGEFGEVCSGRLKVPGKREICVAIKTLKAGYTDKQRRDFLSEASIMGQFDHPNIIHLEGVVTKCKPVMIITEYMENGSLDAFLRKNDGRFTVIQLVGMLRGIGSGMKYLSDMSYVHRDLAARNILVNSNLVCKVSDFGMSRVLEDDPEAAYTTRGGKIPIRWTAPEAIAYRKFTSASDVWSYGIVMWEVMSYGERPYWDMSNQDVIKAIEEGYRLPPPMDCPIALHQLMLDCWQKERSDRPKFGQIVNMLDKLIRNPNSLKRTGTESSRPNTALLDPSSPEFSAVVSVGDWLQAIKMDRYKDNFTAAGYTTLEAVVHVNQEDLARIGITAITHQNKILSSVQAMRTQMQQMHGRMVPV

[7] = Potency index, ratio of sunitinib GI50 to test compound GI50 for human renal cancer cells; assay type: functional, Renal cancer cell
NCI-H226 = test: Cytotoxicity against human NCI-H226 cells after 48 hrs by SRB assay; assay type: functional; conditions: NCI-H226, 48 h; outline: as §2
HCT-15 = test: Cytotoxicity against human HCT15 cells after 48 hrs by SRB assay; assay type: functional; conditions: HCT-15, 48 h; outline: as §2
SF-268 = test: Cytotoxicity against human SF268 cells after 48 hrs by SRB assay; assay type: functional; conditions: SF-268, 48 h; outline: as §2
HCT-116 = test: Cytotoxicity against human HCT116 cells after 48 hrs by SRB assay; assay type: functional; conditions: HCT-116, 48 h; outline: as §2
[8] = molecular target: Tyrosine-protein kinase ABL1 (Homo sapiens) (UniProt P00519); conditions: at 0.5 µM
Chain of Tyrosine-protein kinase ABL1 (Homo sapiens) (P00519 whole entry): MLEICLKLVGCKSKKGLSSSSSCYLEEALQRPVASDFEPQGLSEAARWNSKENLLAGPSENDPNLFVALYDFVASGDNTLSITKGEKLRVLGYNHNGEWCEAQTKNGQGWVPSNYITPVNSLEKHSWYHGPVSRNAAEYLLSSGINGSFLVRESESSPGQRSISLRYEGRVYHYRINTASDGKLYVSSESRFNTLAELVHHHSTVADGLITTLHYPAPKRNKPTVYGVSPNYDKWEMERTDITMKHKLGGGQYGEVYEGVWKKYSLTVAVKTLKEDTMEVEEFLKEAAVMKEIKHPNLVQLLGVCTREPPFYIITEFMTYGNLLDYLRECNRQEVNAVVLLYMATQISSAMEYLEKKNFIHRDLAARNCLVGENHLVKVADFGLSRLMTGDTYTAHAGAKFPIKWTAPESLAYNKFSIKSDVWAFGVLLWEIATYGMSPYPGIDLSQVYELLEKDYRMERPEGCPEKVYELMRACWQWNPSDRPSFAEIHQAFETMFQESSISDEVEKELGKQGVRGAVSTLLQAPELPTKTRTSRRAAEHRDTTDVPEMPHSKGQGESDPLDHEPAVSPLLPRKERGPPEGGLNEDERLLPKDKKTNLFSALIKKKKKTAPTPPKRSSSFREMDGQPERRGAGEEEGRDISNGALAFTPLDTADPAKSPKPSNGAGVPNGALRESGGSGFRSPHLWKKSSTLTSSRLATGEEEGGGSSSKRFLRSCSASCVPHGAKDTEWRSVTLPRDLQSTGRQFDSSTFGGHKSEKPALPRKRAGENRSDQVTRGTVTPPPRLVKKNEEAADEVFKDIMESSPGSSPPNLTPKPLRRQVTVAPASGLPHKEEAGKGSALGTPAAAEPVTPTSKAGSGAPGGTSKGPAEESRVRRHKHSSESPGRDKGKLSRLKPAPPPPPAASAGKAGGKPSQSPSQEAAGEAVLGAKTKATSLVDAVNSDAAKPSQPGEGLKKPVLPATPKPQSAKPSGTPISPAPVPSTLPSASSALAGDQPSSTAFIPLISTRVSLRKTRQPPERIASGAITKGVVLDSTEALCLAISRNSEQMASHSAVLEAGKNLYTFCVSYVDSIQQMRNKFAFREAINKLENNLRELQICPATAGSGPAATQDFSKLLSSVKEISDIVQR

MDA-MB-435 [9] = test: Growth inhibition of human MDA-MB-435 cells after 72 hrs by CellTiter-Glo assay; assay type: functional, cell-based; conditions: MDA-MB-435, 72 h
Outline: (§3)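 Cells in exponential phase seeded at 2000–4000 cells/well, then exposed 72 h at 37 °C, 5% CO2 with 0.1% final DMSO. Single-point screen at 10 μM final. […] Read-out was CellTiter-Glo luminescence.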

MDA-MB-435 [10] = test: Cytotoxicity against human MDA-MB-435 cells after 48 hrs by SRB assay; assay type: functional; conditions: MDA-MB-435, 48 h; outline: as §2
Leukemia cell [11] = test: Potency index, ratio of sorafenib GI50 to test compound GI50 for human leukemia cells; assay type: functional; outline: as §1
MCF7 = test: Cytotoxicity against human MCF7 cells after 48 hrs by SRB assay; assay type: functional; conditions: MCF7, 48 h; outline: as §2
NCI-H23 = test: Cytotoxicity against human NCI-H23 cells after 48 hrs by SRB assay; assay type: functional; conditions: NCI-H23, 48 h; outline: as §2
SNB-75 = test: Cytotoxicity against human SNB75 cells after 48 hrs by SRB assay; assay type: functional; conditions: SNB-75, 48 h; outline: as §2
[12] = molecular target: Fibroblast growth factor receptor 1 (Homo sapiens) (UniProt P11362); test: Inhibition of human FGFR1 at 0.5 uM relative to control
Chain of Fibroblast growth factor receptor 1 (Homo sapiens) (P11362 22-822 limits assumed): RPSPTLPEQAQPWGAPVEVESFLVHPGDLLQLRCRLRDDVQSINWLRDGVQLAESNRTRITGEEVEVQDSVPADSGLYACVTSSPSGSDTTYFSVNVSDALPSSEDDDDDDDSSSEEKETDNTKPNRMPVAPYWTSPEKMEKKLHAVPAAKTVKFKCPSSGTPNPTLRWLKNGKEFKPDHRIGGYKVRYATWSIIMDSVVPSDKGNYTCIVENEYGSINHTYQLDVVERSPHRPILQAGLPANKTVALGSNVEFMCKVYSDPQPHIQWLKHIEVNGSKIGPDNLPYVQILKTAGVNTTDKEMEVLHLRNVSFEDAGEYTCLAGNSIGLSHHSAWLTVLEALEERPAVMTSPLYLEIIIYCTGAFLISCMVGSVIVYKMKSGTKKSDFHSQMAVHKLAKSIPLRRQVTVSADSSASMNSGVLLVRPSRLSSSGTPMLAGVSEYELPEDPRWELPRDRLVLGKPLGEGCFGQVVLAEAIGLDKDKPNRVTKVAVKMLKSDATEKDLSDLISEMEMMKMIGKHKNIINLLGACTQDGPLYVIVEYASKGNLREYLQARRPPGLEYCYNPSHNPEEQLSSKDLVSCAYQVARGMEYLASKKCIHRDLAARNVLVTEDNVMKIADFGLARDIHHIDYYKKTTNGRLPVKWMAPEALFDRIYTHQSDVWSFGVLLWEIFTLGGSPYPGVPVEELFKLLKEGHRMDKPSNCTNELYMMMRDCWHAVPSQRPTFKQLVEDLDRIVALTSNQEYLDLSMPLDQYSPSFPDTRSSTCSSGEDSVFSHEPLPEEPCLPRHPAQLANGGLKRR

HUVEC = test: Growth inhibition of HUVEC after 72 hrs by CellTiter-Glo assay; assay type: functional, cell-based; conditions: Homo sapiens; outline: as §3
RPMI-8226 = test: Cytotoxicity against human RPMI8226 cells after 48 hrs by SRB assay; assay type: functional; conditions: RPMI-8226, 48 h; outline: as §2
A-431 = test: Growth inhibition of human A431 cells at 10 uM after 72 hrs by CellTiter-Glo assay relative to control; assay type: functional; conditions: A-431, 72 h, read-out: GI
Outline: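 A431 cells seeded at 2000–4000 cells/well and treated with 10 μM final compound, 0.1% DMSO, for 72 h at 37 °C, 5% CO2. Viability read by CellTiter-Glo. Inhibition ratio = 1 − Vsample/Vvehicle control; triplicate.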

[13] = molecular target: Ephrin type-A receptor 5 (Homo sapiens) (UniProt P54756); test: Inhibition of human EPHA5 at 0.5 uM relative to control
[14] = molecular target: Mitogen-activated protein kinase kinase kinase 7 (Homo sapiens) (UniProt O43318); test: Inhibition of human TAK1 at 0.5 uM relative to control
Chain of Mitogen-activated protein kinase kinase kinase 7 (Homo sapiens) (O43318 whole entry, looked up): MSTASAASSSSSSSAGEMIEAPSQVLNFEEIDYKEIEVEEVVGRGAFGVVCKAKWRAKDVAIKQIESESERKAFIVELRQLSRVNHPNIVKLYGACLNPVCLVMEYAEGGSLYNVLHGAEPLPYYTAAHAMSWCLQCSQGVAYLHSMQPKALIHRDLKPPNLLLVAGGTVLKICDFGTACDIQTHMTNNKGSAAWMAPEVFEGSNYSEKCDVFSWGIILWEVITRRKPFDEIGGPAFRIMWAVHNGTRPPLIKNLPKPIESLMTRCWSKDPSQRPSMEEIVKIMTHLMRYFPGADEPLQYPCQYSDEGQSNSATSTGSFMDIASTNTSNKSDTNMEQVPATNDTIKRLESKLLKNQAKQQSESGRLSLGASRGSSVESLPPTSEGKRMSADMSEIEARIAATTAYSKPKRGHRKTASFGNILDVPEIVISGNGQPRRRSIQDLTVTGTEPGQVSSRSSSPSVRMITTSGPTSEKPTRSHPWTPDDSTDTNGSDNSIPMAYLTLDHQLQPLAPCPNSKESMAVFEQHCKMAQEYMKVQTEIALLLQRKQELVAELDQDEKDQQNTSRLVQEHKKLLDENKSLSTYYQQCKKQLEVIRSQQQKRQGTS

Malme-3M = test: Cytotoxicity against human MALME-3M cells after 48 hrs by SRB assay; assay type: functional; outline: as §2
NCI/ADR-RES = test: Potency index, ratio of sorafenib GI50 to test compound GI50 for human NCI-ADR-RES cells; assay type: functional; outline: as §1
RXF 393 = test: Cytotoxicity against human RXF393 cells after 48 hrs by SRB assay; assay type: functional; conditions: RXF 393, 48 h; outline: as §2
[15] = read-out: LC50 (the source's name)

Compound: COc1cc2ncnc(Oc3ccc(NC(=O)Nc4ccc(CN5CCOCC5)c(C(F)(F)F)c4)c4ccccc34)c2cc1OC
- RatioGI50 [1]: 1.6 - 2.9
- GI50 (SR): 0.69 µM
- TGI (SR): 5.37 µM
- CC50 (SR; [15]): > 100 µM
- inhibition [2]: Active
- GI50 (SF-539): 1.58 µM
- TGI (SF-539): 19.5 µM
- CC50 (SF-539; [15]): 52.5 µM
- GI50 (UO-31): 0.2 µM
- TGI (UO-31): 10.2 µM
- CC50 (UO-31; [15]): 38 µM
- RatioGI50 [3]: 3.9 - 9.5
- RatioGI50 [4]: 1.5
- RatioGI50 (Leukemia cell [5]): 5 - 7.7
- GI50 (Hs-578T): 1.12 µM
- TGI (Hs-578T): 9.33 µM
- CC50 (Hs-578T; [15]): > 100 µM
- inhibition [6]: Active
- RatioGI50 [7]: 6.8
- GI50 (NCI-H226): 0.07 µM
- TGI (NCI-H226): 13.8 µM
- CC50 (NCI-H226; [15]): > 100 µM
- GI50 (HCT-15): 1 µM
- TGI (HCT-15): 5.13 µM
- CC50 (HCT-15; [15]): 28.2 µM
- GI50 (SF-268): 0.46 µM
- TGI (SF-268): 15.8 µM
- CC50 (SF-268; [15]): 79.4 µM
- GI50 (HCT-116): 0.79 µM
- TGI (HCT-116): 2.57 µM
- CC50 (HCT-116; [15]): 7.08 µM
- inhibition [8]: Active
- pIC50 (MDA-MB-435 [9]): 5.63
- GI50 (MDA-MB-435 [10]): 0.37 µM
- TGI (MDA-MB-435 [10]): 3.39 µM
- CC50 (MDA-MB-435 [10]; [15]): 33.9 µM
- RatioGI50 (Leukemia cell [11]): 3.9 - 9.5
- GI50 (MCF7): 0.33 µM
- TGI (MCF7): 11 µM
- CC50 (MCF7; [15]): > 100 µM
- GI50 (NCI-H23): 0.62 µM
- TGI (NCI-H23): 3.98 µM
- CC50 (NCI-H23; [15]): > 100 µM
- GI50 (SNB-75): 1.05 µM
- TGI (SNB-75): 13.8 µM
- CC50 (SNB-75; [15]): 38.9 µM
- inhibition [12]: > 96%
- pIC50 (HUVEC): 6.20
- GI50 (RPMI-8226): 0.39 µM
- TGI (RPMI-8226): 2.95 µM
- CC50 (RPMI-8226; [15]): > 100 µM
- inhibition of growth at 10 µM (A-431): 57.7%
- inhibition [13]: Active
- inhibition [14]: Active
- GI50 (Malme-3M): 0.3 µM
- TGI (Malme-3M): 1.55 µM
- CC50 (Malme-3M; [15]): 5.75 µM
- RatioGI50 (NCI/ADR-RES): 3.3
- GI50 (RXF 393): 1.05 µM
- TGI (RXF 393): 7.08 µM
- CC50 (RXF 393; [15]): 29.5 µM

From ChEMBL document CHEMBL4028913, “Discovery of Novel Potent VEGFR-2 Inhibitors Exerting Significant Antiproliferative Activity against Cancer Cell Lines” (J Med Chem, 2018)
